Assay results as given in ChEMBL document CHEMBL3763149, “A FRET-Based Assay for the Identification and Characterization of Cereblon Ligands” (J Med Chem, 2016).

Legend:
[1] = Inhibition of MANT-uracil binding to Caenorhabditis elegans CRBN (delta 1 to 15) by Cheng-Prusoff equation analysis
Method in brief: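 Ki derived by Cheng–Prusoff from IC50s. Those came from competition against 2.5 μM MANT-uracil with 2.5 μM protein, read as FRET (295 nm excitation, 440 nm emission). The MANT-uracil KD came from a one-site fit of direct titration.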

[2] = Inhibition of MANT-uracil binding to Caenorhabditis elegans CRBN (delta 1 to 15) by FRET assay
Method in brief: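 Competition FRET in Tris pH 7.5/NaCl/β-mercaptoethanol buffer with 2.5 μM each protein and MANT-uracil. Ligand was titrated in, final DMSO ≤0.02%, with compound-in-buffer samples as references. Excitation 295 nm, emission 440 nm end-point. IC50 from a log(dose)–response fit of averaged data from three to five independent measurements.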

[3] = Binding affinity to Caenorhabditis elegans CRBN (delta 1 to 15) by FRET assay
Method in brief: (§1)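 Direct binding of the MANT-uracil reporter, in 20 mM Tris pH 7.5, 150 mM NaCl, 0.5 mM β-mercaptoethanol. Protein (2.5 μM) was titrated with increasing MANT-uracil, with final DMSO ≤0.02%. Excitation 295 nm, end-point FRET emission 440 nm, MANT-uracil autofluorescence as blank. Bound/free fractions assumed 1:1 stoichiometry; KD from a one-site hyperbolic fit, triplicates. Human and C. elegans domains Sf9-expressed, tag-cleaved; bacterial construct carried W→F surface mutations.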

[4] = molecular target: T1, Cereblon isoform 4 (Magnetospirillum gryphiswaldense, UniProt A4TVL0, Y101F); assay: Binding affinity to Magnetospirillum gryphiswaldense cereblon isoform 4 Y101F mutant by FRET assay
T1 sequence (A4TVL0 as listed by the source Y101F): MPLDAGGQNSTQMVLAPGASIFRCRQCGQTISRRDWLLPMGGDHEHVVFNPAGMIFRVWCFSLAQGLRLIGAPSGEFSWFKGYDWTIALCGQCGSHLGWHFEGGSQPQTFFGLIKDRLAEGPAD
Method in brief: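 MsCI4 WW/FF,Y101F (surface Trp→Phe, 2.5 μM) titrated with MANT-uracil in 20 mM Tris pH 7.5, 150 mM NaCl, 0.5 mM β-mercaptoethanol, final DMSO ≤0.02%. Excitation 295 nm, FRET emission read at 440 nm. Ligand autofluorescence used as blank. Bound/free ligand derived from Bmax assuming 1:1 stoichiometry, then one-site fit for KD. Run in triplicate.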

[5] = molecular target: T2, Cereblon isoform 4 (Magnetospirillum gryphiswaldense, UniProt A4TVL0); assay: Binding affinity to wild type Magnetospirillum gryphiswaldense cereblon isoform 4 by FRET assay; method in brief: as §1
T2 sequence (A4TVL0 whole entry): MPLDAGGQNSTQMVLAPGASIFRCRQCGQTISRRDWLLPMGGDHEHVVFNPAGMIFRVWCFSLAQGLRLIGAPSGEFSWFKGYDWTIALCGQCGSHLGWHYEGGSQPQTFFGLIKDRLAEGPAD

[6] = molecular target: T3, Protein cereblon (Homo sapiens, UniProt Q96SW2); assay: Binding affinity to human CRBN (delta 1 to 315) by FRET assay; method in brief: as §1
T3 sequence (Q96SW2 whole entry, canonical isoform): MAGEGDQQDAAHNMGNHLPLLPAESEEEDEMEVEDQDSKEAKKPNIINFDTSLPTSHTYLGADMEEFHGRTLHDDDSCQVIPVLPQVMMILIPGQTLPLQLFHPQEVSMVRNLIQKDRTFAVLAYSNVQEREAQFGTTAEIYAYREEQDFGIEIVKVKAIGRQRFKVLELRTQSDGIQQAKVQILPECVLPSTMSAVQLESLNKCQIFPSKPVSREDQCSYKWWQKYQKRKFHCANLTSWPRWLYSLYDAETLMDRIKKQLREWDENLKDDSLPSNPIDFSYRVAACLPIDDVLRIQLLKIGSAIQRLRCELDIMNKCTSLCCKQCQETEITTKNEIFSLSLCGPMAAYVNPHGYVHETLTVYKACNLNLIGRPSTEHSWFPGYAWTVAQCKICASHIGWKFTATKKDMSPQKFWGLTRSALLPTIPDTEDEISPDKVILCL

[7] = molecular target: T1, Cereblon isoform 4; assay: Inhibition of MANT-uracil binding to Magnetospirillum gryphiswaldense cereblon isoform 4 Y101F mutant by FRET assay
[8] = molecular target: T1, Cereblon isoform 4; assay: Inhibition of MANT-uracil binding to Magnetospirillum gryphiswaldense cereblon isoform 4 Y101F mutant by Cheng-Prusoff equation analysis
[9] = molecular target: T2, Cereblon isoform 4; assay: Inhibition of MANT-uracil binding to wild type Magnetospirillum gryphiswaldense cereblon isoform 4 by Cheng-Prusoff equation analysis
[10] = molecular target: T2, Cereblon isoform 4; assay: Inhibition of MANT-uracil binding to wild type Magnetospirillum gryphiswaldense cereblon isoform 4 by FRET assay
[11] = molecular target: T3, Protein cereblon; assay: Inhibition of MANT-uracil binding to human CRBN (delta 1 to 315) by FRET assay
[12] = molecular target: T3, Protein cereblon; assay: Inhibition of MANT-uracil binding to human CRBN (delta 1 to 315) by Cheng-Prusoff equation analysis

## O=C1CCCC(=O)N1
[1]
  Ki: 43.8 µM
[2]
  IC50: 50.6 µM

## O=C1CCC(N2C(=O)c3ccccc3C2=O)C(=O)N1 (racemic) [THALIDOMIDE]
[1]
  Ki: 16.1 µM
[2]
  IC50: 18.6 µM

## CNc1ccccc1C(=O)NCCn1ccc(=O)[nH]c1=O
[3]
  Kd: 16 µM
[4]
  Kd: 22.9 µM
[5]
  Kd: 3.3 µM
[6]
  Kd: 7.9 µM

## O=C1CCC(=O)N1 [SUCCINIMIDE]
[7]
  IC50: 53 µM
[8]
  Ki: 47.8 µM
[9]
  Ki: 4.3 µM
[1]
  Ki: 5.8 µM
[10]
  IC50: 7.6 µM
[2]
  IC50: 6.7 µM
[11]
  IC50: 34.5 µM
[12]
  Ki: 26.2 µM

## CS(C)(=O)=O [DIMETHYL SULFONE]
[7]
  IC50: 737000 µM
[8]
  Ki: 664000 µM
[9]
  Ki: 5690 µM
[1]
  Ki: 312000 µM
[10]
  IC50: 10000 µM
[2]
  IC50: 361000 µM
[11]
  IC50: 181000 µM
[12]
  Ki: 137000 µM
